TbMetRS inhib: T. brucei MetRS inhibitors, primary screen, biochemical, luminescence; methionyl-tRNA synthetase (Trypanosoma brucei brucei); purified T. brucei MetRS, ATP depletion, Kinase-Glo luminescence; inhibition, % at 11.9 µM; 0.4% of 360,000 active; AID 624268, 2012;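 active means inhibition above a per-plate cutoff of the control wells' mean inhibition plus 3 SD, cut at about 5.5% in these data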;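 further: 0% = DMSO wells median and 100% = median of wells with control inhibitor compound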
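assay system = parasite MetRS enzyme | timing = 15 min preincubation, 2 h reaction, all 25 °C | evaluation = percent inhibition relative to median high and low control wells | medium = HEPES buffer containing pyrophosphatase, BSA, spermine, DTT | compound = single dose, 11.9 µM final nominal, 0.9% final DMSO | detection = Kinase-Glo luminescence, ATP depletion format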
HCV core dimer: inhibitors of HCV core protein dimerization, primary screen, biochemical, TR-FRET, high-throughput; TR-FRET GST/Flag-core106 dimerization, 1536-well; AID 1899, 2009; inhibition, % at 5 µM; 0.33% of 300,000 active;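 active means inhibition above the mean of all tested compounds plus 3 SD, set per screening campaign, cut at about 45% in these data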
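Assay system: Tagged HCV core106 pair (GST and Flag) | Buffer or medium: KF-containing HEPES buffer, pH 7.45, DTT, CHAPS, BSA | Also added: Eu donor and XL665 acceptor anti-tag antibodies | Dosing: One concentration, 5 µM, in 0.5% DMSO | Timing: 4 h at 22.5 °C | Technique: TR-FRET 671 and 617 nm emission | Repeats: Singlicate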
DSG3 Ab inh: inhibitors of pemphigus antibody binding to DSG3, primary screen, biochemical, bead-based, flow cytometry, scFv-GFP | DSG3-coupled beads, scFv-anti-DSG3-GFP binding; stronger effect = lower value | Desmoglein-3 (Homo sapiens), P32926 | binding (percent of control), % at 10 µM | AID 588358, 2011 | 0.48% of 310,000 active;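 active means binding more than 3 SD below its plate's average and above zero; inconclusive means below that plate limit but binding exactly zero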;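 further: hits lower antibody fragment binding to DSG3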
Target sequence (P32926 whole entry, looked up, the tested form may be a part): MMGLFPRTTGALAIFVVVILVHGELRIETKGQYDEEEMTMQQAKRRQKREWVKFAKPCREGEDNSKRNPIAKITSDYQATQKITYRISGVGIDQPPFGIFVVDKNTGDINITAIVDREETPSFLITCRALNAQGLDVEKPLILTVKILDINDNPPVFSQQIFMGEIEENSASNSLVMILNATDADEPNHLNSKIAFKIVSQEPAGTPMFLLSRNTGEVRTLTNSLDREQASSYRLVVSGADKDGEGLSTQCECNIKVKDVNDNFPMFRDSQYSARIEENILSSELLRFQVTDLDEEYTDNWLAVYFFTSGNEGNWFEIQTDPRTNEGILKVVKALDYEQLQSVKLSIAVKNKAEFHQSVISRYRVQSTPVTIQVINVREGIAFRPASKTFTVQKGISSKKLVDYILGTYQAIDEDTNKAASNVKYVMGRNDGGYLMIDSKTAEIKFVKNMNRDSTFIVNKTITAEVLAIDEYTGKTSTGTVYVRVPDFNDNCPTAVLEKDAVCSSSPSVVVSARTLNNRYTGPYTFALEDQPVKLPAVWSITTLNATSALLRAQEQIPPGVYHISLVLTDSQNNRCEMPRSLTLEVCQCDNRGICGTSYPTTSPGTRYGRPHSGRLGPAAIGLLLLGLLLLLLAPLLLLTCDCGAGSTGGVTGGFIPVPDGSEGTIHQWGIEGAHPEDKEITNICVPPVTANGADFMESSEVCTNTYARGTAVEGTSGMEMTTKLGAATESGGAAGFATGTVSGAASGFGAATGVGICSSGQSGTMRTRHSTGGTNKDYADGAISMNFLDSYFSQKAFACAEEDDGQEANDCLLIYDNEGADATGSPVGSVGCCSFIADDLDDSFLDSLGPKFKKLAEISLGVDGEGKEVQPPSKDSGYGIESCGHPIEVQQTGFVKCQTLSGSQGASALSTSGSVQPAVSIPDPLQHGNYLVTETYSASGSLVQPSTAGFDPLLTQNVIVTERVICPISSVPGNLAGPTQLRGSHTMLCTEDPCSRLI
Rce1 inhib: yeast Rce1p protease inhibitors, primary screen, biochemical, fluorescence, cell-free homogeneous. CAAX prenyl protease 2 (Saccharomyces cerevisiae (strain ATCC 204508 / S288c)), Q03530. yeast membranes, quenched prenylated peptide cleavage fluorescence. calls only. 0.27% of 290,000 active. AID 2563, 2010;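 active means fall in fluorescence gain of 50% or more versus controls, with final raw signal at or below 3038400; inconclusive means same 50% fall but final raw signal above 3038400; inactive means fall in fluorescence gain under 50%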;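 further: plate controls were neutral control wells for no effect and wells lacking membranes for full effect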
NadD inh: inhibitors of S. aureus NadD, primary screen, biochemical, colorimetric, uHTS; 0.78% of 360,000 active; purified NadD enzyme, colorimetric absorbance read-out; inhibition, % at 20 µM; AID 602399, 2012; in the data active means inhibition above about 26%
NadD conf: inhibitors of S. aureus NadD, confirmation, biochemical, colorimetric, single concentration. shares compounds with NadD inh. purified S. aureus NadD, colorimetric enzyme assay. inhibition, % at 20 µM. 13% of 2,000 active. AID 624309, 2012; in the data active means inhibition mostly above about 42%, no sharp cut-off; inactive means mostly below about 42%
Starred values were filed as active, the others as inactive. Most compounds without a hit are left out; they make up all but 1.9% or so of the library.

`N#Cc1ccc(NC(=O)Nc2ccc(Oc3ccc(NC(=O)Nc4ccc(C#N)cc4)cc3)cc2)cc1` gave TbMetRS inhib 0, HCV core dimer 3, DSG3 Ab inh 119, Rce1 inhib inactive, NadD inh 28* and NadD conf -2.
Screening O=C(N/N=C/c1ccccc1)c1[nH]c2ccc(Br)cc2c1-c1ccccc1 returned TbMetRS inhib -1, HCV core dimer -3, DSG3 Ab inh 88, Rce1 inhib inactive, NadD inh 34* and NadD conf 44.
Screening CC[C@]12CCCN3CCc4c(n(c5ccccc45)C(=O)C1)[C@@H]32 returned TbMetRS inhib -1, HCV core dimer -3, DSG3 Ab inh 107 and NadD inh -5.
`CSc1ccc(NC(=O)CSc2nc3[nH]c(=O)cc(O)c3s2)cc1` gave TbMetRS inhib 0, NadD inh 54* and NadD conf 28.
O=C(c1c[nH]c2ccccc12)C(O)C(c1ccccc1)N1CCOCC1 (configuration not stated) was read as TbMetRS inhib 1, HCV core dimer 2, DSG3 Ab inh inconclusive, Rce1 inhib inactive and NadD inh -1.
COc1ccccc1N(CC(=O)NC1CCCCC1)C(=O)CNC(=O)c1cccs1 was read as TbMetRS inhib 0, HCV core dimer -3, DSG3 Ab inh 111, Rce1 inhib inactive and NadD inh 1.
For NC(=O)CSC1=N/C(=C\c2ccco2)C(=O)N1c1ccc(OC(F)F)cc1 the results were TbMetRS inhib -1, HCV core dimer 12, DSG3 Ab inh 102, Rce1 inhib inactive and NadD inh -5.
`COc1ccc(NC(=O)c2c(Nc3ccccc3)sc(C(=O)c3ccc(F)cc3)c2N)cc1` gave TbMetRS inhib 0, HCV core dimer 20, DSG3 Ab inh 96, Rce1 inhib inactive, NadD inh 33* and NadD conf -1.
Cc1cc(=O)oc2cc(OCC(=O)Nc3ccc4[nH]c(=O)[nH]c4c3)ccc12 was read as TbMetRS inhib 0, HCV core dimer -1, DSG3 Ab inh 127 and NadD inh -2.
Cn1c(N)c(C(=O)COC(=O)c2cc(-c3ccccc3)nc3ccccc23)c(=O)n(Cc2ccccc2)c1=O was read as TbMetRS inhib 1, HCV core dimer -32, DSG3 Ab inh 92, NadD inh 29* and NadD conf 4.
`O=C(NCCC1=CCCCC1)C(=O)NCCc1ccc(Cl)cc1` gave TbMetRS inhib -1, HCV core dimer -1, DSG3 Ab inh 103, Rce1 inhib inactive and NadD inh 6.
`Cc1ccc(Cl)cc1N1CCN(C(=O)c2cc3c(=O)[nH]c4ccccc4c3n2C)CC1` gave TbMetRS inhib 1, HCV core dimer 33, DSG3 Ab inh 120, Rce1 inhib inactive, NadD inh 32* and NadD conf 11.
For COc1cc(/C=C2/C(=N)N3N=C(C(C)C)SC3=NC2=O)ccc1OS(=O)(=O)c1ccccc1 the results were TbMetRS inhib -1, HCV core dimer 2, DSG3 Ab inh 101 and NadD inh 5.
For Cc1ccccc1-n1nc2c(c1NC(=O)c1c(-c3ccccc3Cl)noc1C)CSC2 the results were TbMetRS inhib -1, HCV core dimer 12, DSG3 Ab inh 111, NadD inh 63* and NadD conf 34.
For Cc1cccc(N2CCN(C(=O)CNC(=O)Cc3ccccc3)CC2)c1C the results were TbMetRS inhib -1 and NadD inh -4.
O=S(=O)(NCC(c1cccnc1)N1CCN(Cc2ccccc2)CC1)c1ccc(Cl)cc1 (configuration not stated) was read as TbMetRS inhib 0, HCV core dimer -2, DSG3 Ab inh 110, Rce1 inhib inactive and NadD inh -5.
For COCCNc1nc(-c2cc(C)n(CCc3ccc(OC)cc3)c2C)cs1 the results were TbMetRS inhib 0, HCV core dimer 43, DSG3 Ab inh 89*, Rce1 inhib inactive, NadD inh 36* and NadD conf 21.
`Cc1cc2cc(OCc3ccccc3)ccc2n1C` gave TbMetRS inhib 0, HCV core dimer -6, DSG3 Ab inh 102, Rce1 inhib inactive and NadD inh -3.
`CCc1cc(C(=O)Nc2nc(-c3ccccn3)cs2)sc1C` gave TbMetRS inhib 0, NadD inh 33* and NadD conf 9.
`COc1ccc(C(=O)NC2CCN(CC(=O)NCc3ccccc3F)CC2)cc1` gave TbMetRS inhib 0, HCV core dimer -3, Rce1 inhib inactive, NadD inh 40* and NadD conf 3.
Screening Cc1ccc(-n2nnnc2SCc2nnc(-c3ccccc3Br)o2)cc1 returned TbMetRS inhib -1, HCV core dimer 5, DSG3 Ab inh 110, Rce1 inhib inactive and NadD inh -2.
`CN(C)CCN(C(=O)c1ccc2ccccc2c1)c1nc2c(F)cc(F)cc2s1` gave TbMetRS inhib 0, HCV core dimer -1, DSG3 Ab inh 100, Rce1 inhib inactive and NadD inh -3.
For Nc1[nH]c(=O)nc2snnc12 the results were TbMetRS inhib 0, DSG3 Ab inh 110 and NadD inh 0.
`O=C(Nc1ccc([N+](=O)[O-])cn1)c1ccc2c(c1)OCO2` gave TbMetRS inhib 0, HCV core dimer -4, DSG3 Ab inh 88, Rce1 inhib inactive and NadD inh 7.
For Cc1ccc(-c2nn(-c3ccccc3)cc2/C=N/n2c(-c3cccs3)n[nH]c2=S)cc1 the results were TbMetRS inhib 0, HCV core dimer 21, DSG3 Ab inh 103, Rce1 inhib inactive, NadD inh 41* and NadD conf 0.
For Cc1c(C(=O)Nc2ccc3c(c2)CCC3)cccc1[N+](=O)[O-] the results were TbMetRS inhib -1, HCV core dimer -7, DSG3 Ab inh 100, Rce1 inhib inactive and NadD inh -5.

Bioassay records as filed in PubChem.
